Assay results taken from ChEMBL document CHEMBL4196069 (Eur J Med Chem, 2018).
Calls of active or inactive are those of the source. The rule behind the calls is not given here.

Tests used:
PC-3 = assay: Antiproliferative activity against human PC3 cells after 72 hrs by MTT assay; format: functional, cell-based; conditions: PC-3, 72 h
Outline: (§1)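 Cells pre-incubated 24 h at 37 °C in humidified 5% CO2, then exposed to compounds for 72 h. MTT (5 mg/mL) was added for 4 h, formazan was dissolved in DMSO, and OD was read at 570 nm. Vehicle control was 0.1% DMSO. IC50 was calculated from inhibition ratios as the mean ± SD of three independent experiments.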

Bel-7402 [1] = assay: Antiproliferative activity against human Bel7402 cells after 72 hrs by MTT assay; format: functional, cell-based; conditions: Bel-7402, 72 h; outline: as §1
L02 = assay: Antiproliferative activity against human LO2 cells after 72 hrs by MTT assay; format: cell-based; conditions: L02, 72 h; outline: as §1
Bel-7402 [2] = assay: Cell cycle arrest in human Bel7402 cells assessed as accumulation at G1 phase at 0.125 uM after 72 hrs by propidium iodide staining-based flow cytometric method (reference value: 39.28%); format: functional
Bel-7402 [3] = assay: Cell cycle arrest in human Bel7402 cells assessed as accumulation at S phase at 0.125 uM after 72 hrs by propidium iodide staining-based flow cytometric method (reference value: 37.02%); format: functional
Bel-7402 [4] = assay: Cell cycle arrest in human Bel7402 cells assessed as accumulation at G1 phase at 0.25 uM after 72 hrs by propidium iodide staining-based flow cytometric method (reference value: 39.28%); format: functional
Bel-7402 [5] = assay: Cell cycle arrest in human Bel7402 cells assessed as accumulation at G2/M phase at 0.25 uM after 72 hrs by propidium iodide staining-based flow cytometric method (reference value: 23.71%); format: functional
Bel-7402 [6] = assay: Cell cycle arrest in human Bel7402 cells assessed as accumulation at G1 phase at 0.5 uM after 72 hrs by propidium iodide staining-based flow cytometric method (reference value: 39.28%); format: functional
Bel-7402 [7] = assay: Cell cycle arrest in human Bel7402 cells assessed as accumulation at G2/M phase at 0.5 uM after 72 hrs by propidium iodide staining-based flow cytometric method (reference value: 23.71%); format: functional
Bel-7402 [8] = assay: Cell cycle arrest in human Bel7402 cells assessed as accumulation at S phase at 0.5 uM after 72 hrs by propidium iodide staining-based flow cytometric method (reference value: 37.02%); format: functional
Bel-7402 [9] = assay: Cell cycle arrest in human Bel7402 cells assessed as accumulation at G1 phase after 72 hrs by propidium iodide staining-based flow cytometric method; format: functional
Bel-7402 [10] = assay: Induction of apoptosis in human Bel7402 cells assessed as cell shrinkage at 0.125 to 0.25 uM after 48 hrs by Hoechst 33258 staining based fluorescent microscopic method; format: functional
Outline: (§2)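 Bel-7402 cells were seeded and grown 24 h, treated at 0.125, 0.25 and 0.5 µM for 48 h, then harvested by mild trypsinization and washed in PBS. They were stained with Hoechst 33258 for 15 min at room temperature in the dark and examined by fluorescence microscopy with a DAPI filter. Untreated cells served as control.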

Bel-7402 [11] = assay: Induction of apoptosis in human Bel7402 cells assessed as reduction in number of adherent cells at 0.125 to 0.25 uM after 48 hrs by Hoechst 33258 staining based fluorescent microscopic method; format: functional, cell-based; outline: as §2
Bel-7402 [12] = assay: Induction of apoptosis in human Bel7402 cells assessed as rupture of cell membrane at 0.5 uM after 48 hrs by Hoechst 33258 staining based fluorescent microscopic method; format: functional; outline: as §2
Bel-7402 [13] = assay: Induction of apoptosis in human Bel7402 cells assessed as nuclear fragmentation at 0.5 uM after 48 hrs by Hoechst 33258 staining based fluorescent microscopic method; format: functional, cell-based; outline: as §2
Bel-7402 [14] = assay: Induction of apoptosis in human Bel7402 cells after 72 hrs by Annexin V-FITC/propidium iodide staining based flow cytometry; format: functional, cell-based
Bel-7402 [15] = assay: Induction of apoptosis in human Bel7402 cells assessed as late apoptotic cells at 0.125 uM after 72 hrs by Annexin V-FITC/propidium iodide staining based flow cytometry (reference value: 2.82%); format: functional
Bel-7402 [16] = assay: Induction of apoptosis in human Bel7402 cells assessed as necrotic cells at 0.125 uM after 72 hrs by Annexin V-FITC/propidium iodide staining based flow cytometry (reference value: 13.05%); format: functional
Bel-7402 [17] = assay: Induction of apoptosis in human Bel7402 cells assessed as viable cells at 0.125 uM after 72 hrs by Annexin V-FITC/propidium iodide staining based flow cytometry (reference value: 82.48%); format: functional; conditions: Bel-7402, 72 h, read-out: Activity
Bel-7402 [18] = assay: Induction of apoptosis in human Bel7402 cells assessed as necrotic cells at 0.25 uM after 72 hrs by Annexin V-FITC/propidium iodide staining based flow cytometry (reference value: 13.05%); format: functional
Bel-7402 [19] = assay: Induction of apoptosis in human Bel7402 cells assessed as viable cells at 0.25 uM after 72 hrs by Annexin V-FITC/propidium iodide staining based flow cytometry (reference value: 82.48%); format: functional; conditions: Bel-7402, 72 h, read-out: Activity
Bel-7402 [20] = assay: Induction of apoptosis in human Bel7402 cells assessed as early apoptotic cells at 0.5 uM after 72 hrs by Annexin V-FITC/propidium iodide staining based flow cytometry (reference value: 1.65%); format: functional
Bel-7402 [21] = assay: Induction of apoptosis in human Bel7402 cells assessed as late apoptotic cells at 0.5 uM after 72 hrs by Annexin V-FITC/propidium iodide staining based flow cytometry (reference value: 2.82%); format: functional
Bel-7402 [22] = assay: Induction of apoptosis in human Bel7402 cells assessed as necrotic cells at 0.5 uM after 72 hrs by Annexin V-FITC/propidium iodide staining based flow cytometry (reference value: 13.05%); format: functional
Bel-7402 [23] = assay: Upregulation of Bax level in human Bel7402 cells after 72 hrs by Western blot analysis; format: functional, cell-based
Outline: (§3)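 Bel-7402 cells were treated for 72 h at the indicated concentrations (0.125–0.5 µM) and lysed. Lysates were cleared at 14,000 g for 10 min at 4 °C, and 25 µg protein per lane was run on 10% SDS-PAGE and transferred to nitrocellulose. Membranes were blocked in 5% milk, probed overnight at 4 °C with monoclonal antibodies, and detected by ECL. Densitometry was normalized to GAPDH.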

Bel-7402 [24] = assay: Upregulation of caspase-3 level in human Bel7402 cells at 0.125 to 0.5 uM after 72 hrs by Western blot analysis; format: functional, cell-based; outline: as §3
Bel-7402 [25] = assay: Induction of mitochondrial membrane depolarization in human Bel7402 cells assessed as cells with mitochondrial membrane potential loss at 0.125 uM after 24 to 48 hrs by JC-1 staining based flow cytometric analysis (reference value: 6.17%); format: functional
Bel-7402 [26] = assay: Induction of mitochondrial membrane depolarization in human Bel7402 cells assessed as cell with intact mitochondrial membrane potential at 0.25 uM after 24 to 48 hrs by JC-1 staining based flow cytometric analysis (reference value: 98.83%); format: functional
Bel-7402 [27] = assay: Induction of mitochondrial membrane depolarization in human Bel7402 cells assessed as cell with intact mitochondrial membrane potential at 0.5 uM after 24 to 48 hrs by JC-1 staining based flow cytometric analysis (reference value: 98.83%); format: functional
Bel-7402 [28] = assay: Induction of mitochondrial membrane depolarization in human Bel7402 cells assessed as cells with mitochondrial membrane potential loss at 0.5 uM after 24 to 48 hrs by JC-1 staining based flow cytometric analysis (reference value: 6.17%); format: functional

`C[C@H]1CCC/C=C/[C@@H]2C[C@H](O)C[C@H]2[C@H](OC(=O)c2ccc(N(CCCl)CCCl)cc2)/C=C/C(=O)O1` gave an IC50 (PC-3) of 9.37 µM, an IC50 (Bel-7402 [1]) of 0.25 µM and an IC50 (L02) of 9.74 µM. For the same compound, the Activity (Bel-7402 [2]) was 43.8%, the Activity (Bel-7402 [3]) was 36.28% and the Activity (Bel-7402 [4]) was 54.26%. For the same compound, the Activity (Bel-7402 [5]) was 13.27%, the Activity (Bel-7402 [6]) was 58.17% and the Activity (Bel-7402 [7]) was 11.69%. The Activity (Bel-7402 [8]) was 30.14%, the Activity (Bel-7402 [9]) was “Dose-dependent effect” and the Activity (Bel-7402 [10]) was “Active”. For the same compound, the Activity (Bel-7402 [11]) was “Active”, the Activity (Bel-7402 [12]) was “Active” and the Activity (Bel-7402 [13]) was “Active”. The Activity (Bel-7402 [14]) was “Dose-dependent effect”, the Activity (Bel-7402 [15]) was 5.47% and the Activity (Bel-7402 [16]) was 3.45%. For the same compound, the viability at 0.125 µM (Bel-7402 [17]) was 80.6%, the Activity (Bel-7402 [18]) was 3.21% and the viability at 0.25 µM (Bel-7402 [19]) was 62.9%. For the same compound, the Activity (Bel-7402 [20]) was 39.11%, the Activity (Bel-7402 [21]) was 18.48% and the Activity (Bel-7402 [22]) was 3.87%. The Activity (Bel-7402 [23]) was “Dose-dependent effect”, the Activity (Bel-7402 [24]) was “Active” and the Activity (Bel-7402 [25]) was 16.06%. The Activity (Bel-7402 [26]) was 70.4%, the Activity (Bel-7402 [27]) was 56.15% and the Activity (Bel-7402 [28]) was 43.85%.
